One assay addresses IRE1β* RNase (Homo sapiens, UniProt Q76MJ5). Briefly: fluorescence-quenched XBP1 mini-substrate RNase assay, IRE1β*. It counts as biochemical. The gist of the method:
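Recombinant IRE1β* RNase cleaves a FRET-quenched XBP1 mini-substrate, monitored in real time as a fluorescence increase. Activation is tested at a low, mainly monomeric IRE1β* concentration and inhibition at a higher, dimer-containing concentration. Initial cleavage rates are compared with DMSO. IC50 values are mean ± SEM, n=3. Selectivity is the IRE1α* RNase IC50 divided by the IRE1β* RNase IC50.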

For a further assay, the target named is IRE1α* RNase (Homo sapiens, UniProt O75460). Briefly: fluorescence-quenched XBP1 mini-substrate RNase assay, IRE1α*. Format: biochemical. The note with it: read-out: IRE1α RNase IC50, mean ± SEM, n=3. The gist of the method: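 IRE1α* RNase activity was followed in vitro as the real-time rise in fluorescence on cleavage of a FRET-quenched XBP1 mini-substrate. IC50 was taken from inhibition curves, mean ± SEM, n=3. Selectivity is the IRE1α RNase IC50 divided by the IRE1β RNase IC50, for each inhibitor.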
Chain of IRE1α* RNase (O75460 465-977 limits assumed): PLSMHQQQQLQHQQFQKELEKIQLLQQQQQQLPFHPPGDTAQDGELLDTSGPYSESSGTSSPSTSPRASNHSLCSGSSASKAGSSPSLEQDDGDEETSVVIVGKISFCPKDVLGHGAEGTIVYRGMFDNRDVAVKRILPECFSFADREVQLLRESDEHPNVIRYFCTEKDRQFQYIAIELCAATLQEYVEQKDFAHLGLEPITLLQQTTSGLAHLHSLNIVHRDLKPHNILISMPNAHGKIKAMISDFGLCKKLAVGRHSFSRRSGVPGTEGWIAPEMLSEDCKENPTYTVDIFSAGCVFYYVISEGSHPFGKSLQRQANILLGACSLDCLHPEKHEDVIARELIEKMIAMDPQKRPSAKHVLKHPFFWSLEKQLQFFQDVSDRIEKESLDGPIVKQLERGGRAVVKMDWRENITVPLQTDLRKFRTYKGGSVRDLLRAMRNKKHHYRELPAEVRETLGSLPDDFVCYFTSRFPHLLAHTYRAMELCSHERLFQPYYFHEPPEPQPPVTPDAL

Chain of IRE1β* RNase (Q76MJ5 452-926 limits assumed): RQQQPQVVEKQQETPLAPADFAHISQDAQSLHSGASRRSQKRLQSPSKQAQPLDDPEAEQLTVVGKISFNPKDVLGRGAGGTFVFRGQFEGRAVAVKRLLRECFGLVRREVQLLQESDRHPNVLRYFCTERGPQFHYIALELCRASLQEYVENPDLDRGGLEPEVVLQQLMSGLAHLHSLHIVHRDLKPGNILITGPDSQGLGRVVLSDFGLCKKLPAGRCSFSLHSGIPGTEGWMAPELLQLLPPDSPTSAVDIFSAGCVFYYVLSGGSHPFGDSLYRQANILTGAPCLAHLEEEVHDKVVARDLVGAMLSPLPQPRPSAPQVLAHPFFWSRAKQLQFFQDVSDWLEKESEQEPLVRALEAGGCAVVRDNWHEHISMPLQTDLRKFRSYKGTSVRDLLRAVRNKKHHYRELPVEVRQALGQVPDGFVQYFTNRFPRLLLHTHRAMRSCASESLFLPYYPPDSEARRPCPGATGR

Take `O=C(Nc1c[nH]nc1-c1nc2ccc(CN3CCOCC3)cc2[nH]1)NC1CC1` [AT9283]: on IRE1β* RNase (Low [IRE1β*] (mainly monomeric), RNase activation), the “rate of XBP1 mini-substrate cleavage relative to the apo form” value is given as 12 fold.
For orientation: IC50 means the concentration that gives 50% inhibition. For the compound `Cc1ccc2c(NS(=O)(=O)c3ccccc3Cl)cccc2c1Oc1ncccc1-c1ccnc(N[C@H]2CCCNC2)n1` [compound 1], the “effect on ability to cleave the XBP1 mini-substrate” value on IRE1β* RNase (High [IRE1β*] (RNase active dimer)) was “almost complete loss in its ability to cleave the XBP1 mini-substrate”. Besides, the “IRE1β RNase Selectivity (Fold)” value on IRE1β* RNase (IRE1α* RNase IC50 divided by IRE1β* RNase IC50) is given as 0.09 Fold. The IC50 on IRE1β* RNase (read-out: IRE1β RNase IC50, mean ± SEM, n=3, XBP1 mini-substrate) was 55 ± 5 nM; on IRE1α* RNase it was 5 ± 2.3 nM.

The values above are taken from PMC6925334 (ACS chemical biology, 2019).
